This is an account of results in ChEMBL document CHEMBL1914327, “Unichiral 2-(2'-pyrrolidinyl)-1,4-benzodioxanes: the 2R,2'S diastereomer of the N-methyl-7-hydroxy analogue is a potent α4β2- and α6β2-nicotinic acetylcholine receptor partial agonist” (J Med Chem, 2011).

Experiment [1] has as its target T1, Neuronal acetylcholine receptor; alpha4/beta2 (Rattus norvegicus, UniProt P09483+P12390). The experiment can be described thus: Displacement of [3H]epibatidine from alpha4beta2 nAChR in Sprague-Dawley rat cerebral cortex by beta counting. The format is tissue-based. In a few lines: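 Sprague-Dawley rat cortical membranes in Tris buffer pH 7 with protease inhibitors. Membranes first blocked with 1 μM α-bungarotoxin. Compound (10 pM to 10 mM) preincubated 30 min at rt, then 0.1 nM [3H]epibatidine (final) added overnight at 4 °C. Nonspecific binding defined with 100 nM unlabeled epibatidine. Filtered and beta counted. Ki from three independent experiments fitted by LIGAND.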
(Loss of bound radioactivity is the signal in a displacement assay; it reports binding, not function.)

In experiment [2] the target is Neuronal acetylcholine receptor subunit alpha-7 (Rattus norvegicus, UniProt Q05941). The experiment can be described thus: Displacement of [125I]alpha-bungarotoxin from alpha7 nAChR in Sprague-Dawley rat cerebral cortex […]. The format is tissue-based.
Neuronal acetylcholine receptor subunit alpha-7, sequence (Q05941 whole entry): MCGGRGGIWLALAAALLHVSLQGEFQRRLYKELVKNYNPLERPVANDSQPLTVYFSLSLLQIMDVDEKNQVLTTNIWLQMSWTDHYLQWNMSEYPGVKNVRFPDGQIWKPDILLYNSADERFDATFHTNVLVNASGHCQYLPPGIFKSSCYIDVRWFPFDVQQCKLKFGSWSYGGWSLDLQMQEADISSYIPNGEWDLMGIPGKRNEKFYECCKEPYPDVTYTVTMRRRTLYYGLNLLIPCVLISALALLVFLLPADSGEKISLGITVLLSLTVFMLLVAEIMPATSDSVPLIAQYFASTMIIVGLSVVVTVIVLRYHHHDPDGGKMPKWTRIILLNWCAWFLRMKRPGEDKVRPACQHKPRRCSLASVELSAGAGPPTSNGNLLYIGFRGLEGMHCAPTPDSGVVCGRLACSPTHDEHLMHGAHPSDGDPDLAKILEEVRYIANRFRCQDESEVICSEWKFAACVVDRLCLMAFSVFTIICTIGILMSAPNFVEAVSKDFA
The species named for experiment [3] is Rattus norvegicus. The experiment in a line: Selectivity ratio of Ki for alpha7 nAChR in Sprague-Dawley rat cerebral cortex to Ki for alpha4beta2 nAChR in Sprague-Dawley rat cerebral cortex. The class given is tissue-based. In a few lines:
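Sprague-Dawley rat cortical membranes, with compound (10 pM–10 mM) preincubated 30 min at rt. α4β2 assay: membranes pretreated with 1 μM α-bungarotoxin, then 0.1 nM [3H]epibatidine overnight at 4 °C. α7 assay: 1 nM [125I]α-bungarotoxin overnight at rt. Ki values were from LIGAND fits of three experiments, and the ratio was taken from these Ki values.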

Experiment [4] deals with T2, Neuronal acetylcholine receptor subunit alpha-6/beta-3 (Rattus norvegicus) (UniProt P12391+P43143). The experiment can be described thus: Agonist activity at rat alpha6beta2 nAChR assessed as [3H]dopamine release from rat striatum by beta counting relative to 10 uM nicotine. The format is functional.
In experiment [5] the target is T3, Neuronal acetylcholine receptor; alpha4/beta2 (Rattus norvegicus) (UniProt P09483+P12390). The experiment can be described thus: Agonist activity at rat alpha4beta2 nAChR assessed as [3H]dopamine release from rat striatum by beta counting relative to 10 uM nicotine. The format is functional. In a few lines:
(§1)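 Rat striatal slices (150 μm) were preloaded for 30 min with 100 nM [3H]DA in Krebs buffer containing 10 μM pargyline, then washed with pargyline plus 0.5 μM nomifensine. Slices were exposed to agonist for 5 min at 37 °C. […] EC50/Emax came from nonlinear regression; six replicates, ≥3 experiments.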

The target of experiment [6] is T1, Neuronal acetylcholine receptor; alpha4/beta2. The experiment in a line: Agonist activity at rat alpha4beta2 nAChR assessed as [3H]dopamine release by beta counting. The format is functional. In a few lines:
as §1

Experiment [7] has the same target. The experiment in a line: Partial agonist activity at Nicotinic acetylcholine alpha4beta2 receptor in rat striatum assessed as [3H]dopamine release by beta counting. The format is functional, tissue-based. The gist of the method: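 Rat striatal slices (150 μm) were preloaded for 30 min with 100 nM [3H]DA in Krebs buffer containing 10 μM pargyline, then washed with pargyline plus 0.5 μM nomifensine. Slices were exposed to agonist for 5 min at 37 °C.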

Experiment [8] deals with Neuronal acetylcholine receptor; alpha3/beta4 (Rattus norvegicus, UniProt P04757+P12392). The experiment in a line: Partial agonist activity at rat alpha3beta4 nAChR assessed as [3H]noradrenaline release from rat […] by beta counting. The class given is functional.
Neuronal acetylcholine receptor; alpha3/beta4 (Rattus norvegicus, UniProt P04757+P12392), sequence (P04757 whole entry): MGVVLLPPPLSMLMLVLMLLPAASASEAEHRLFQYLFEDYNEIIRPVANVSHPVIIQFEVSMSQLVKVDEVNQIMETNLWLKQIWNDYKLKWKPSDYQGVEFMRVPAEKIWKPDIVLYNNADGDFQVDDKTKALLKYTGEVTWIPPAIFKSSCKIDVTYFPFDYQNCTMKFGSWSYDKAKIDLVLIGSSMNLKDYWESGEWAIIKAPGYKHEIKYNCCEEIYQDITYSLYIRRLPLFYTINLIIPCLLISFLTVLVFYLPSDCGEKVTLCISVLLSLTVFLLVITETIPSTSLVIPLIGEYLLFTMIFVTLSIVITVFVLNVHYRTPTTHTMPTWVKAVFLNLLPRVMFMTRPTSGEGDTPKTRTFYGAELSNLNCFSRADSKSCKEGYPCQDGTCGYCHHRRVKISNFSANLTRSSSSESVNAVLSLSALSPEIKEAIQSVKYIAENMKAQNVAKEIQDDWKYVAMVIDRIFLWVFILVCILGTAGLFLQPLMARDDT
Neuronal acetylcholine receptor; alpha3/beta4 (Rattus norvegicus, UniProt P04757+P12392), sequence (P12392 whole entry): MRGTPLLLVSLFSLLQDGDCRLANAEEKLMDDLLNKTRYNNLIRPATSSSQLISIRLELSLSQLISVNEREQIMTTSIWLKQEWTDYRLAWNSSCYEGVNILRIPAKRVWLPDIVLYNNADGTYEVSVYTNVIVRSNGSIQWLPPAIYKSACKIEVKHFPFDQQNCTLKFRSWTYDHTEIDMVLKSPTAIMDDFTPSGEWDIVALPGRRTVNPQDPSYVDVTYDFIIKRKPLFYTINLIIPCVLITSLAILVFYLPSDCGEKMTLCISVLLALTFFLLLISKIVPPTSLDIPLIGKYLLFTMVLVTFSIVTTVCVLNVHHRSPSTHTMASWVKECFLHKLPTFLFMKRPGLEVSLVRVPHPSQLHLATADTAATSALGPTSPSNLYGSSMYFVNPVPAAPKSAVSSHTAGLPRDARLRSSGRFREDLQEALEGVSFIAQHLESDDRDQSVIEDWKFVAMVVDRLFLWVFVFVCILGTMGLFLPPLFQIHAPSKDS
In experiment [9] the target is Neuronal acetylcholine receptor; alpha3/beta4 (Homo sapiens, UniProt P30926+P32297). The experiment can be described thus: Displacement of [3H]epibatidine from human alpha3beta4 nAChR expressed in human HEK293 cells by scintillation counting. The format is cell-based. The gist of the method: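 Membranes from HEK293 cells transiently transfected with α3 and β4 cDNAs (harvested at 48 h). Compound was preincubated for 5 min, then 0.25 nM [3H]epibatidine was added overnight at 4 °C in Tris buffer (pH 7) with BSA and no Tween. Nonspecific binding used 100 nM epibatidine. Ki was fitted from three experiments in triplicate.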
Neuronal acetylcholine receptor; alpha3/beta4 (Homo sapiens, UniProt P30926+P32297), sequence (P30926 whole entry): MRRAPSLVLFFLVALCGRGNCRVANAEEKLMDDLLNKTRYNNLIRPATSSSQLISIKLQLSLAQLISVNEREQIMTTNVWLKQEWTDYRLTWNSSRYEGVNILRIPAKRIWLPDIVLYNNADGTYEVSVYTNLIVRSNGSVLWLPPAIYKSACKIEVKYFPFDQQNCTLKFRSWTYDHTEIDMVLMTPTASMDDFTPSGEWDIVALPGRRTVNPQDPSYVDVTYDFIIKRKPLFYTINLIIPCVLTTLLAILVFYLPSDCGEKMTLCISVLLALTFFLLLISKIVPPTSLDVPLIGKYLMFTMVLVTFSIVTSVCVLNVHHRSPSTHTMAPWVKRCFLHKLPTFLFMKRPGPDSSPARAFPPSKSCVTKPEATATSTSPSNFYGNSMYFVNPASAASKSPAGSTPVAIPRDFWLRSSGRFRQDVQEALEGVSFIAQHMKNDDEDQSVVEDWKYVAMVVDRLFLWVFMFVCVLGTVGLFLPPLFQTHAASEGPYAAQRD
Neuronal acetylcholine receptor; alpha3/beta4 (Homo sapiens, UniProt P30926+P32297), sequence (P32297 whole entry): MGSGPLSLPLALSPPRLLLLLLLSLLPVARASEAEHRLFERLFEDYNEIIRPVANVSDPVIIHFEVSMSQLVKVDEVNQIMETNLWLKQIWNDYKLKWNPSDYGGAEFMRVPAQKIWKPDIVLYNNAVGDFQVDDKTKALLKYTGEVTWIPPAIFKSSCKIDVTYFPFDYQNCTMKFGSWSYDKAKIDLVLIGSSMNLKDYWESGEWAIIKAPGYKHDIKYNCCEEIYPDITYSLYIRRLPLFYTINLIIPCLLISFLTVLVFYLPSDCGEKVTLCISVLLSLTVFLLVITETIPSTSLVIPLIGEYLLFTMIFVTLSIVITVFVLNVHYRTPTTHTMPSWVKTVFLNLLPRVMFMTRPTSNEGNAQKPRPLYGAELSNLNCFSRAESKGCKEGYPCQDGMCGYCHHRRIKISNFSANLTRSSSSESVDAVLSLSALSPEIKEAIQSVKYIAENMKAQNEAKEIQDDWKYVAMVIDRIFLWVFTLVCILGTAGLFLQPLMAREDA

The test system of experiment [10] is HEK293. The experiment can be described thus: Selectivity ratio of Ki for human alpha3beta4 nAChR expressed in human HEK293 cells to Ki for alpha4beta2 nAChR in rat cerebral cortex. The class given is cell-based.
Experiment [11] has as its target T3, Neuronal acetylcholine receptor; alpha4/beta2 (Rattus norvegicus). The experiment can be described thus: Partial agonist activity at Nicotinic acetylcholine alpha4beta2 receptor in rat striatum assessed as [3H]dopamine release by beta counting relative to nicotine. The format is functional, tissue-based. The gist of the method:
as §1

Experiment [12] addresses T2, Neuronal acetylcholine receptor subunit alpha-6/beta-3 (Rattus norvegicus). The experiment can be described thus: Partial agonist activity at alpha6beta2 nAChR in rat striatum assessed as decrease in [3H]dopamine release by beta counting in the presence of antagonist alphaconotoxin MII. The class given is functional, tissue-based.

The source made the active and inactive calls. No cut-off for these calls is given here.

T1 sequence (P09483 whole entry): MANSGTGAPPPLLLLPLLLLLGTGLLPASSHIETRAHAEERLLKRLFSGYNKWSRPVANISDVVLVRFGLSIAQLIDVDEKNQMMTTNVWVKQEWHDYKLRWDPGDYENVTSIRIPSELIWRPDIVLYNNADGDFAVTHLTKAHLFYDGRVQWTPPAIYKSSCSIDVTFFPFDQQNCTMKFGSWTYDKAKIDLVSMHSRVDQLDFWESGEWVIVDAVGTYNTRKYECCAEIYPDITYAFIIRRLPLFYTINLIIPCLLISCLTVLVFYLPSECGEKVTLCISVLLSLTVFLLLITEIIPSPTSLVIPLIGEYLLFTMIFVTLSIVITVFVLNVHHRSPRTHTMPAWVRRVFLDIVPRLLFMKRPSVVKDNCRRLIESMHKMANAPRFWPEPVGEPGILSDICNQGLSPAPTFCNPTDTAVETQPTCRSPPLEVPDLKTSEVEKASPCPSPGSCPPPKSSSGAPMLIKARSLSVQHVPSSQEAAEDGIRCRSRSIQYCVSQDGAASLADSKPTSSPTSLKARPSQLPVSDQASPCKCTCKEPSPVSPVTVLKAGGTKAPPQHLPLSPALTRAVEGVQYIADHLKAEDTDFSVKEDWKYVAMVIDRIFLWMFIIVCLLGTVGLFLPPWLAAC
T1 sequence (P12390 whole entry): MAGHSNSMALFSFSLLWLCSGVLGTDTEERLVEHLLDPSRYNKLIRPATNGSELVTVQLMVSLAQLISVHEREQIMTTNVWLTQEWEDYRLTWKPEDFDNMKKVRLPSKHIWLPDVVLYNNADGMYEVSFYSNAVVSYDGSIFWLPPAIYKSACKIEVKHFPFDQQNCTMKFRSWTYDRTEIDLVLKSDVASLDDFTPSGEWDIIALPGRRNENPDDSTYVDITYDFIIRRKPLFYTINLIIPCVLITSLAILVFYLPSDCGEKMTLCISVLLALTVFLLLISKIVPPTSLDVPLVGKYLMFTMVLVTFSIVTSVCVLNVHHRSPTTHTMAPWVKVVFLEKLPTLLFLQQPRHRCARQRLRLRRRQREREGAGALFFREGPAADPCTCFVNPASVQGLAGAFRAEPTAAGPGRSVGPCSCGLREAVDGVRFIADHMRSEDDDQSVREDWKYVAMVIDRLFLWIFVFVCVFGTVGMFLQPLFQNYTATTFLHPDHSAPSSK

Turning to `Oc1ccc2c(c1)O[C@@H]([C@@H]1CCCN1)CO2`, the Ki in [1] amounted to 1.2 µM; in experiment [2], 53 µM.

As for `Oc1ccc2c(c1)O[C@@H]([C@H]1CCCN1)CO2`, the results for the Ki in [1] and in [2] were 18 µM and 35 µM, respectively.

Turning to `CN1CCC[C@H]1[C@H]1COc2ccc(O)cc2O1`, the Ki in experiment [1] came out at 0.421 µM; in experiment [2] it was 20 µM. Besides, the Ratio Ki in experiment [3] is 47.

With `CN1CCC[C@H]1[C@@H]1COc2ccc(-c3ccccc3)cc2O1`, the inhibitory constant (Ki) was 35 µM in experiment [1] and 36 µM in experiment [2].

In the case of `CC(C)Oc1ccc2c(c1)O[C@H]([C@@H]1CCCN1C)CO2`, the results for the Ki in experiment [1] and in experiment [2] were 9.3 µM and 6.1 µM, respectively.

As for `COc1ccc2c(c1)O[C@@H]([C@@H]1CCCN1C)CO2`, the Ki in experiment [1] turned out to be 4.2 µM; in [2] it was 26 µM.

In the case of `Cc1ccc2c(c1)O[C@@H]([C@@H]1CCCN1C)CO2`, the inhibition constant Ki in experiment [1] amounted to 5.7 µM; in [2], 64 µM.

On to `c1cnc2cc3c(cc2n1)[C@@H]1CNC[C@H]3C1` [VARENICLINE], for which the Efficacy in experiment [4] and in experiment [5] was 49% in each case. In addition, the EC50 in experiment [6] came out at 0.046 µM.

`CC(=O)c1ccc2c(c1)O[C@H]([C@@H]1CCCN1C)CO2` (racemic): the results for the inhibition constant (Ki) in experiment [1] and in experiment [2] were 97 µM and 110 µM, respectively.

Take `COc1ccc2c(c1)O[C@H]([C@@H]1CCCN1C)CO2`: the inhibitory constant (Ki) in experiment [1] was determined as 17 µM; in [2], 32 µM.

As for `CN1CCC[C@H]1[C@H]1COc2ccc(-c3ccccc3)cc2O1`, the inhibitory constant (Ki) in experiment [1] was determined as 3.1 µM; in experiment [2], 51 µM.

Take `Oc1ccc2c(c1)O[C@H]([C@H]1CCCN1)CO2`: the values for the Ki in experiment [1] and in [2] were 1.3 µM and 3 µM, respectively.

`CN1CCC[C@H]1[C@@H]1COc2ccc(CO)cc2O1`: the Ki in experiment [1] came to 51 µM; in [2] it was 60 µM.

Consider `CN1CCC[C@H]1[C@@H]1COc2ccc(O)cc2O1`, for which the EC50 worked out at 0.082 µM in [7] and 17.6 µM in experiment [8]. For the same compound, the values for the inhibitory constant (Ki) in [1], in [9] and in [2] were 0.012 µM, 0.31 µM and 0.427 µM, respectively. Further, the figures for the Ratio Ki in experiment [10] and in [3] were 26 and 35, respectively. Moreover, the Efficacy in experiment [11] stood at 51%. Also, the result in [12] was inactive.

In the case of `Cc1ccc2c(c1)O[C@H]([C@@H]1CCCN1C)CO2`, the Ki in [1] was found to be 42 µM; in [2], 126 µM.

On to `CN1CCC[C@H]1[C@H]1COc2ccc(CO)cc2O1`, for which the Ki in experiment [1] amounted to 9.5 µM; in [2] it was 12 µM.

Take `CN1CCC[C@@H]1[C@@H]1COc2ccc(O)cc2O1`: the Ki in [1] was determined as 3 µM; in experiment [2], 1.3 µM.

On to `CC(=O)c1ccc2c(c1)O[C@@H]([C@@H]1CCCN1C)CO2`, for which the figures for the inhibitory constant (Ki) in [1] and in experiment [2] were 11.7 µM and 30 µM, respectively.

With `Oc1ccc2c(c1)O[C@H]([C@@H]1CCCN1)CO2`, the Ki amounted to 9 µM in experiment [1] and 33 µM in experiment [2].

On to `CC(C)Oc1ccc2c(c1)O[C@@H]([C@@H]1CCCN1C)CO2`, for which the Ki in experiment [1] stood at 3.2 µM; in [2] it was 43 µM.

On to `CN1CCC[C@H]1[C@H]1COc2ccc(Br)cc2O1`, for which the Kd in experiment [1] is 0.036 nM; in [2], 0.0003 µM. The Ki was determined as 3 µM in experiment [1] and 22 µM in experiment [2].

For the compound `CN1CCC[C@@H]1[C@H]1COc2ccc(O)cc2O1`, the inhibition constant (Ki) stood at 3.5 µM in experiment [1] and 4.5 µM in experiment [2].

`CN1CCC[C@H]1[C@@H]1COc2ccc(Br)cc2O1`: the Ki in experiment [1] was 8.1 µM; in experiment [2], 22 µM.

What is called Ki is a dissociation constant, usually derived from enzyme kinetics or from competition with a known ligand. Read a low Ki as a stronger hold on the target. One may read the EC50 as the concentration needed to bring the measured effect to its halfway point. Usually Kd stands for a measure of binding affinity in units of concentration. Higher therefore signals a looser complex.
